From ChEMBL document CHEMBL4028828, “Syntheses of benzophenone-xanthone hybrid polyketides and their antibacterial activities” (2017)
Values after ≈ are worked out from the molar mass of the structure shown. Active and inactive are the calls of the source. The calls are words filed in the database; no cut-off is given here.

Columns and labels:
Assay type in all cases: functional
Staphylococcus aureus = experiment: Antibacterial activity against Staphylococcus aureus NBRC 100910 after overnight incubation by microdilution method
Outline: (§1)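 Broth microdilution MIC, modified Eloff method. Compounds were dissolved in DMSO (under 5%) and tested in duplicate. Two-fold serial dilution followed by overnight incubation at 37 °C. MIC is the lowest concentration inhibiting growth.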

Bacillus subtilis = experiment: Antibacterial activity against Bacillus subtilis NBRC 13719 after overnight incubation by microdilution method; outline: as §1
Klebsiella pneumoniae = experiment: Antibacterial activity against Klebsiella pneumoniae NBRC 14940 after overnight incubation by microdilution method; outline: as §1
Escherichia coli = experiment: Antibacterial activity against Escherichia coli NBRC 102203 after overnight incubation by microdilution method; outline: as §1
[1] = Staphylococcus aureus, NBRC 100910, read-out: MIC
[2] = Bacillus subtilis, NBRC 13719, read-out: MIC

| SMILES | MIC (Staphylococcus aureus; [1]) [µM] | MIC (Bacillus subtilis; [2]) [µM] | Activity (Klebsiella pneumoniae) | Activity (Escherichia coli) | MIC (Staphylococcus aureus) [µM] | MIC (Bacillus subtilis) [µM] |
| --- | --- | --- | --- | --- | --- | --- |
| Oc1ccc(O)c(O)c1 | > 100 | > 100 | inactive | inactive |  |  |
| COc1cc(OC)c(C(=O)c2ccccc2)cc1OC | > 100 | > 100 | inactive | inactive |  |  |
| COc1cc(O)c2c(=O)c3c(OC)cc(OC)cc3oc2c1 | > 100 | > 100 | inactive | inactive |  |  |
| O=c1c2ccccc2oc2cc(O)cc(O)c12 | 100 (≈ 22.8 µg/mL) | > 100 | inactive | inactive |  |  |
| COc1cc(OC)c2c(=O)c3c(O)cc(O)cc3oc2c1 | > 100 | > 100 | inactive | inactive |  |  |
| COc1cc(OC)c(C(O)c2ccccc2)cc1OC (stereo not drawn) | > 100 | > 100 | inactive | inactive |  |  |
| O=c1c2ccc(O)cc2oc2cc(O)cc(O)c12 | 100 (≈ 24.4 µg/mL) | > 100 | inactive | inactive |  |  |
| O=c1c2c(O)cc(O)cc2oc2cc(O)cc(O)c12 | 50 (≈ 13 µg/mL) | > 100 | inactive | inactive |  |  |
| COc1cc(OC)c2c(=O)c3c(O)cc(O)c(C(c4ccccc4)c4cc(OC)c(OC)cc4OC)c3oc2c1 (racemic) | > 100 | > 100 | inactive | inactive |  |  |
| COc1cc(OC)c(C(c2ccccc2)c2c(O)cc(O)c3c(=O)c4ccccc4oc23)cc1OC (racemic) [listing 1 of 2 here] |  | > 100 |  |  | 25 (≈ 12.1 µg/mL) |  |
| COc1cc(OC)c(C(c2ccccc2)c2c(O)cc(O)c3c(=O)c4ccc(O)cc4oc23)cc1OC (racemic) [listing 1 of 2 here] |  | 12.5 (≈ 6.26 µg/mL) |  |  |  |  |
| COc1cc(OC)c2c(=O)c3c(O)cc(OC)c(C(c4ccccc4)c4cc(OC)c(OC)cc4OC)c3oc2c1 (racemic) | > 100 | > 100 | inactive | inactive |  |  |
| COc1cc(OC)c(C(c2ccccc2)c2c(O)cc(O)c3c(=O)c4c(O)cc(O)cc4oc23)cc1OC (racemic) |  |  | inactive | inactive |  |  |
| COc1cc(OC)c(C(c2ccccc2)c2c(O)cc(O)c3c(=O)c4ccc(O)cc4oc23)cc1OC (racemic) [listing 2 of 2 here] |  |  | inactive | inactive |  |  |
| COc1cc(OC)c(C(c2ccccc2)c2c(O)cc(O)c3c(=O)c4ccccc4oc23)cc1OC (racemic) [listing 2 of 2 here] |  |  | inactive | inactive |  |  |
| COc1cc(OC)c(C(c2ccccc2)c2c(O)cc(O)c3c(=O)c4ccccc4oc23)cc1OC (single isomer, unassigned; (+)) [listing 1 of 2 here] |  |  |  |  | 10 (≈ 4.85 µg/mL) |  |
| COc1cc(OC)c(C(c2ccccc2)c2c(O)cc(O)c3c(=O)c4c(O)cc(O)cc4oc23)cc1OC (single isomer, unassigned; (+)) [listing 1 of 2 here] |  |  |  |  | 10 (≈ 5.17 µg/mL) | 50 (≈ 25.8 µg/mL) |
| COc1cc(OC)c(C(c2ccccc2)c2c(O)cc(O)c3c(=O)c4c(O)cc(O)cc4oc23)cc1OC (single isomer, unassigned; (+)) [listing 2 of 2 here] |  |  | inactive | inactive |  |  |
| COc1cc(OC)c(C(c2ccccc2)c2c(O)cc(O)c3c(=O)c4ccccc4oc23)cc1OC (single isomer, unassigned; (+)) [listing 2 of 2 here] |  |  | inactive | inactive |  |  |
| COc1cc(OC)c(C(c2ccccc2)c2c(O)cc(O)c3c(=O)c4ccccc4oc23)cc1OC (single isomer, unassigned; (-)) [listing 1 of 2 here] |  |  |  |  | 50 (≈ 24.2 µg/mL) |  |
| COc1cc(OC)c(C(c2ccccc2)c2c(O)cc(O)c3c(=O)c4c(O)cc(O)cc4oc23)cc1OC (single isomer, unassigned; (-)) [listing 1 of 2 here] | 12.5 (≈ 6.46 µg/mL) | 100 (≈ 51.7 µg/mL) |  |  |  |  |
| COc1cc(OC)c(C(c2ccccc2)c2c(O)cc(O)c3c(=O)c4c(O)cc(O)cc4oc23)cc1OC (single isomer, unassigned; (-)) [listing 2 of 2 here] |  |  | inactive | inactive |  |  |
| COc1cc(OC)c(C(c2ccccc2)c2c(O)cc(O)c3c(=O)c4ccccc4oc23)cc1OC (single isomer, unassigned; (-)) [listing 2 of 2 here] |  |  | inactive | inactive |  |  |
| COc1cc(OC)c(C(c2ccccc2)c2c(O)cc(O)c3c(=O)c4ccc(O)cc4oc23)cc1OC (stereo in doubt; (+)-2) [listing 1 of 2 here] |  |  |  |  |  | 10 (≈ 5.01 µg/mL) |
| COc1cc(OC)c(C(c2ccccc2)c2c(O)cc(O)c3c(=O)c4ccc(O)cc4oc23)cc1OC (stereo in doubt; (+)-2) [listing 2 of 2 here] |  |  | inactive | inactive |  |  |
| COc1cc(OC)c(C(c2ccccc2)c2c(O)cc(O)c3c(=O)c4ccc(O)cc4oc23)cc1OC (stereo in doubt; (-)-2) [listing 1 of 2 here] | 10 (≈ 5.01 µg/mL) |  |  |  |  |  |
| COc1cc(OC)c(C(c2ccccc2)c2c(O)cc(O)c3c(=O)c4ccc(O)cc4oc23)cc1OC (stereo in doubt; (-)-2) [listing 2 of 2 here] |  |  | inactive | inactive |  |  |
| CC1(C)S[C@@H]2[C@H](NC(=O)[C@H](N)c3ccccc3)C(=O)N2[C@H]1C(=O)O [AMPICILLIN] | 1.25 (≈ 0.437 µg/mL) | 1.25 (≈ 0.437 µg/mL) |  |  |  |  |
| NC[C@H]1O[C@H](O[C@H]2[C@H](O)[C@@H](O[C@H]3O[C@H](CO)[C@@H](O)[C@H](N)[C@H]3O)[C@H](N)C[C@@H]2N)[C@H](N)[C@@H](O)[C@@H]1O [BEKANAMYCIN] | 1.25 (≈ 0.604 µg/mL) | 1.25 (≈ 0.604 µg/mL) |  |  |  |  |
